# Columns and labels:
# melanoma cells = details: ref Le Gal et al., 2015; cited from earlier work
# trypsin = details: previous HPLC conditions; ref Akhmadishina et al., 2018; cited from earlier work
# LN-229 cells = assay: MitoSOX flow cytometry of mitochondrial ROS, LN-229; assay type: cell-based, human; details: cytochrome c reductase inhibitor as control
# Procedure, shortened: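 Cells trypsinised, washed and suspended in HBSS at 1 × 10^6 cells/mL, then exposed to test compound (0.2 or 1 mM) in HBSS for 2 h. Stained with 5 μM MitoSOX for 20 min at 37 °C and read by flow cytometry in the red channel. Antimycin A served as the ROS-promoting control. Mean channel fluorescence ± SEM, n = 3; two-way ANOVA with Bonferroni post-test vs untreated.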
# V79 lung fibroblasts = details: ref Grosicka-Maciąg et al., 2011; cited from earlier work
compound,measurement,setting,value
Cc1c(C)c2c(c(C)c1O)CCC(C)(C(=O)O)O2 (centres unmarked) [Trolox],elevation of GSH/GSSG ratio,melanoma cells,ca. 2.5 times
YRFK-NH2,half-time of cleavage by trypsin,trypsin,6 h
CCCCCC[C@H]1C(=O)O[C@H](C)[C@H](NC(=O)c2cccc(NC=O)c2O)C(=O)O[C@@H](C)[C@@H]1OC(=O)CC(C)C [antimycin A],effect on mitochondrial ROS (MitoSOX),LN-229 cells,lack of ROS-promoting effect
"CC(=O)N[C@@H](CS)C(=O)O [N-acetylcysteine (NAC), N-acetylcysteine]",elevation of GSH/GSSG ratio,melanoma cells,~3.8 times
same,increase of both GSH and GSSG levels,V79 lung fibroblasts,up to 2 times

# Source: paper PMC9804109 (Current Research in Pharmacology and Drug Discovery, 2022)
